How the values were obtained:
[1] = target: Cathepsin B (Homo sapiens) (UniProt P07858); experiment: The second order inhibition rate constant for the compound was measured against cathepsin B; NI-No inhibition after 30 min of incubation of enzyme with inhibitor
Procedure, shortened: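 Cathepsin B incubated with inhibitor in 100 mM KH2PO4, 1.33 mM EDTA, 2.7 mM fresh cysteine pH 6.0, 8-9% Me2SO, 23 °C. Aliquots assayed with Z-Arg-Arg-AMC, fluorescence at ex 380/em 460 nm. kobs from ln v/v0 vs time. NI means no inhibition after 30 min.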

[2] = target: Dipeptidyl peptidase 4 (Homo sapiens) (UniProt P27487)
[3] = target: T1, Chymotrypsin-like elastase family member 2A (Sus scrofa) (UniProt P08419); experiment: The second order inhibition rate constant for the compound was measured against PPE; NI-No inhibition after 30 min of incubation of enzyme with inhibitor
T1 sequence (whole entry): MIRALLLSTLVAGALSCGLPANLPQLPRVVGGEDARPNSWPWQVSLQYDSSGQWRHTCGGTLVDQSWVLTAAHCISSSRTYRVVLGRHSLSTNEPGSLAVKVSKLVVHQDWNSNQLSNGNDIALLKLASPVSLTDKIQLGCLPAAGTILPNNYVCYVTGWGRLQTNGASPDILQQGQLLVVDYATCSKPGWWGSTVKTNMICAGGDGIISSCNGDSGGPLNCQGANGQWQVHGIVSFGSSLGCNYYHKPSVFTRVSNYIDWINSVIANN

Papain (Carica papaya) = target: T2, Papain (Carica papaya) (UniProt P00784); experiment: The second order inhibition rate constant for the compound was measured against papain; NI-No inhibition after 30 min of incubation of enzyme with inhibitor
T2 sequence (whole entry): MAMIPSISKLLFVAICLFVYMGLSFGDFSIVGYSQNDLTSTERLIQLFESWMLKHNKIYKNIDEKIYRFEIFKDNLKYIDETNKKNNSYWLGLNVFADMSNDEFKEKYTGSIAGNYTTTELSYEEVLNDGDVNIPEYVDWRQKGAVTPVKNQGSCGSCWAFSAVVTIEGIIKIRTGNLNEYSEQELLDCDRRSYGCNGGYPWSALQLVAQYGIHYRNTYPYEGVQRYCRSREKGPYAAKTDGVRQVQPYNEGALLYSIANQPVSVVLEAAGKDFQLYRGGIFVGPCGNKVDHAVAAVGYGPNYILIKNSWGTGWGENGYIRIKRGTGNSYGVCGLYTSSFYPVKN
Procedure, shortened: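 Papain incubated with inhibitor in 50 mM Tris-HCl, 2 mM EDTA, 5 mM fresh cysteine pH 7.5, 8-9% Me2SO, 23 °C. Aliquots assayed with Bz-Arg-AMC, fluorescence at ex 380/em 460 nm. kobs from ln v/v0 vs time. NI means no inhibition after 30 min.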

[4] = target: T3, Neutrophil elastase (Homo sapiens) (UniProt P08246); experiment: The second order inhibition rate constant for the compound was measured against HLE; NI-No inhibition after 30 min of incubation of enzyme with inhibitor
T3 sequence (whole entry): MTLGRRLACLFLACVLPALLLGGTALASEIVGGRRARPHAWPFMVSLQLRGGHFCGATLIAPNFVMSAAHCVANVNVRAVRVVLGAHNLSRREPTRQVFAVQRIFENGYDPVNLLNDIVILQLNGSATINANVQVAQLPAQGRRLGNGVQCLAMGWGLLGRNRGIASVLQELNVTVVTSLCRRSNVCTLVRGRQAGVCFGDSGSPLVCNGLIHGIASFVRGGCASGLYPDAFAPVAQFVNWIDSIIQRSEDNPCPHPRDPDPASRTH

[5] = Half life for the spontaneous hydrolysis in buffer was measured; type: ADME
Procedure, shortened: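 Inhibitor (0.1 mM final) in 0.05 M Tris pH 7.8 with 10% v/v Me2SO. Spontaneous hydrolysis followed as absorbance rise at 270 nm (phenoxy), 280 nm (4-chlorophenoxy) or 277 nm (4-fluorophenoxy). Half-lives from first-order plots of ln(Af − At) vs time, Af being final absorbance of monophenyl ester plus phenol.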

[6] = target: T4, Choline O-acetyltransferase (Rattus norvegicus) (UniProt P32738)
T4 sequence (whole entry): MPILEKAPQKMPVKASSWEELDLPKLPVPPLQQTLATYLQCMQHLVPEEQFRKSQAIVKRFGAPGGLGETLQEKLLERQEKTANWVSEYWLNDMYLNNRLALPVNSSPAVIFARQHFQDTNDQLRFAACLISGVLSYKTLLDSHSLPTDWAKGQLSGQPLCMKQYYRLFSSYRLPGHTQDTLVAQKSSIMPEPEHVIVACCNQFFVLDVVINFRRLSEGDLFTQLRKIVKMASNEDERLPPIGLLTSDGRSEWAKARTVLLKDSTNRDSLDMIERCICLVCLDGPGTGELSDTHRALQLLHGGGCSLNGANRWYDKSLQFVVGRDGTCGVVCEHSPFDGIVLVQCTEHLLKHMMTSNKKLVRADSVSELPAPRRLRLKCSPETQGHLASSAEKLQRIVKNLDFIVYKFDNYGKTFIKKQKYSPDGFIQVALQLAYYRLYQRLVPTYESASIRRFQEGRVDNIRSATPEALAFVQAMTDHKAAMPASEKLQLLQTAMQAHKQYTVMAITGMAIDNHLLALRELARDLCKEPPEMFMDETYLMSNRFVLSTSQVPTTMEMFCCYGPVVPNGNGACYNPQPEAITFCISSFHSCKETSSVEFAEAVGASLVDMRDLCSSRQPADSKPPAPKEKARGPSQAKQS

[7] = target: Chymotrypsinogen A (Bos taurus) (UniProt P00766)
[8] = target: Chymotrypsinogen A (Bos taurus) (UniProt P00766); experiment: The second order inhibition rate constant for the compound was measured against chymotrypsinogen

Dipeptidyl peptidase 4 (Homo sapiens), sequence (P27487 whole entry, looked up): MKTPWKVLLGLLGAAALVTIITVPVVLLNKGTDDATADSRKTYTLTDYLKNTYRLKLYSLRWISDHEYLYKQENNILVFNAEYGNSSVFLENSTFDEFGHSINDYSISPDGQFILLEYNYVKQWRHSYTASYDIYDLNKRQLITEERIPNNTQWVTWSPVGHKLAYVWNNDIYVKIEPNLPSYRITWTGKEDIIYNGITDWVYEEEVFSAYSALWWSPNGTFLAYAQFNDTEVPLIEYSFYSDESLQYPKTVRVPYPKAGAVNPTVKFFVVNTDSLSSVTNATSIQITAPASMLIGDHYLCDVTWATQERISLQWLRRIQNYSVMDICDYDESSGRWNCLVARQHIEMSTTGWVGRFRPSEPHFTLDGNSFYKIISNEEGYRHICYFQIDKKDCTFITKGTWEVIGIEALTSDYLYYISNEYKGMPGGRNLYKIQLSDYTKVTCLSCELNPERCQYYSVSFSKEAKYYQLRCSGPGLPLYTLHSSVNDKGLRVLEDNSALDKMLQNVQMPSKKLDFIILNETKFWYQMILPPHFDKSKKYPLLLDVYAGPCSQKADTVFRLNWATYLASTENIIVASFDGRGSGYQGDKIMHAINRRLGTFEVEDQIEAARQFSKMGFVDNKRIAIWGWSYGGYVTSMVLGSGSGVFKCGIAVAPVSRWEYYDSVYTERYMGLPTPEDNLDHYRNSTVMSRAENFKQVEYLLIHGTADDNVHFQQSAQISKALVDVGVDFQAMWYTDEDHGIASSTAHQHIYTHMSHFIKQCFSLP

| SMILES | K obs / 1 [1] | K obs / 1 [2] [M⁻¹ s⁻¹] | K obs / 1 [3] | K obs / 1 (Papain (Carica papaya)) | K obs / 1 [4] | half-life [5] [days] | further results |
| --- | --- | --- | --- | --- | --- | --- | --- |
| C[C@H](N)C(=O)N1CCC[C@H]1P(=O)(Oc1ccccc1)Oc1ccccc1.Cl | No inhibition | 1.2 | No inhibition | No inhibition | No inhibition | 0.963 | K obs / 1 [6]: No inhibition; K obs / 1 [7]: No inhibition |
| C[C@H](N)C(=O)N1CCCCC1P(=O)(Oc1ccc(Cl)cc1)Oc1ccc(Cl)cc1 (some centres not stated) [listing 1 of 2 here] |  |  |  |  |  |  | T1/2 [5]: > 48 h |
| C[C@H](N)C(=O)N1CCCCC1P(=O)(Oc1ccc(F)cc1)Oc1ccc(F)cc1 (some centres not stated) |  | 12 |  |  |  | 2.83 |  |
| NCCCC[C@H](N)C(=O)N1CCCCC1P(=O)(Oc1ccccc1)Oc1ccccc1 (some centres not stated) |  | 4.2 |  |  |  | > 2 |  |
| C[C@H](N)C(=O)N1CCC[C@H]1P(=O)(Oc1ccc(Cl)cc1)Oc1ccc(Cl)cc1 | No inhibition | 28 | No inhibition | No inhibition | No inhibition | 0.221 | K obs / 1 [8]: 26 M⁻¹ s⁻¹ |
| C[C@H](N)C(=O)N1CCCCC1P(=O)(Oc1ccccc1)Oc1ccccc1 (some centres not stated) |  | 12.6 |  |  |  | > 3 |  |
| C[C@H](N)C(=O)N1CCCCC1P(=O)(Oc1ccc(Cl)cc1)Oc1ccc(Cl)cc1 (mixture of isomers) [listing 1 of 2 here] |  |  |  |  |  | 2.79 |  |
| C[C@H](N)C(=O)N1CCCCC1P(=O)(Oc1ccc(Cl)cc1)Oc1ccc(Cl)cc1 (some centres not stated) [listing 2 of 2 here] |  | 1300 |  |  |  |  |  |
| Br.Br.NCCCC[C@H](N)C(=O)N1CCC[C@H]1P(=O)(Oc1ccccc1)Oc1ccccc1 |  | 1.7 |  |  |  | 2.17 |  |
| C[C@H](N)C(=O)N1CCCCC1P(=O)(Oc1ccc(Cl)cc1)Oc1ccc(Cl)cc1 (mixture of isomers) [listing 2 of 2 here] | No inhibition | 156 | No inhibition | No inhibition | No inhibition |  | K obs / 1 [8]: 18 M⁻¹ s⁻¹ |

From ChEMBL document CHEMBL1127410, “Dipeptide phosphonates as inhibitors of dipeptidyl peptidase IV” (J Med Chem, 1994)
